Source: ChEMBL document CHEMBL1157841, “Stilbene analogs as inducers of apolipoprotein-I transcription” (Eur J Med Chem, 2010)

Tests used:
Caco-2 [1] = assay: Induction of human ApoA-1 gene expression in human Caco-2 cells co-transfected with luc-beta-galactosidase after 48 hrs assessed as luciferase activity by luminometer relative to resveratrol; format: functional
Summary of the method: (§1)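 Caco-2 cells stably carrying an ApoA-I promoter–luciferase reporter (co-transfected with pRSV-β-galactosidase as transfection control; selected in MEM with 20% calf serum and 0.5 mg/mL G418). Cells seeded, 24 h at 37 °C in 5% CO2, then starved 24 h in 0.5% FBS selection medium. Compounds added at 15 µM in 0.01% DMSO for 48 h. Cells lysed, luciferase read by luminometer and normalized to Bradford protein. Fold induction is taken against untreated cells and against resveratrol, which is run in each experiment.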

Caco-2 [2] = assay: Induction of human ApoA-1 gene expression in human Caco-2 cells co-transfected with luc-beta-galactosidase after 48 hrs assessed as luciferase activity by luminometer relative to control; format: functional; summary of the method: as §1
Caco-2 [3] = assay: Cytotoxicity against human Caco-2 cells; format: cell-based
Caco-2 [4] = assay: Induction of human ApoA-1 gene expression in human Caco-2 cells co-transfected with luc-beta-galactosidase at 15 uM after 48 hrs assessed as luciferase activity by luminometer relative to control; format: functional; summary of the method: as §1

SMILES | fold change (FC) (Caco-2 [1]) | fold change (FC) (Caco-2 [2]) | Activity (Caco-2 [3]) | fold change (FC) (Caco-2 [4])
O=S(=O)(Nc1ccc(O)cc1)c1ccc(O)cc1 | 0.4 | 1.3 |  | 
Oc1ccc(-c2nnc(-c3cccc(O)c3)o2)cc1 | 0.9 | 3.7 | Non-toxic | 
Oc1cccc(-c2nnc(-c3ccccc3)o2)c1 | 0.6 | 2.2 | Non-toxic | 
OCc1cccc(-c2nnc(-c3ccc(O)cc3)o2)c1 | 0.5 | 1.4 | Non-toxic | 
CC(=O)Nc1cc(O)ccc1/C=C/c1ccc(O)cc1 | 0.3 | 0.9 |  | 
CS(=O)(=O)c1cc(O)ccc1/C=C/c1ccc(O)cc1 | 0.7 | 2 |  | 
O=[N+]([O-])c1cc(O)ccc1/C=C/c1ccc(O)cc1 | 2.8 | 9.4 |  | 
COc1cc(O)ccc1/C=C/c1ccc(O)cc1 | 4.6 | 12.5 |  | 
OCc1cc(O)ccc1/C=C/c1ccc(O)cc1 | 0.5 | 2 |  | 
CN(C)C(=O)c1cc(O)ccc1/C=C/c1ccc(O)cc1 | 0.2 | 1.1 |  | 
Nc1cc(O)ccc1/C=C/c1ccc(O)cc1 | 0.9 | 3.2 |  | 
CCOC(=O)c1cc(/C=C/c2ccc(O)cc2)ccc1O | 0.4 | 1.1 |  | 
NC(=O)c1cc(/C=C/c2ccc(O)cc2)ccc1O | 0.7 | 2.7 |  | 
O=C(Nc1ccccc1)c1ccc(O)cc1 | 0.5 | 1.7 |  | 
O=C(O)c1cc(/C=C/c2ccc(O)cc2)ccc1O | 0.4 | 1.2 |  | 
Oc1ccc(/C=C/c2ccc(O)nc2)cc1 | 0.4 | 1.1 |  | 
Oc1ccc(-c2nnc(-c3ccccc3)o2)cc1 | 0.5 | 1.9 | Non-toxic | 
Oc1ccc(/N=N/c2ccc(O)cc2)cc1 | 1.3 | 3.4 |  | 
O=C(Nc1ccc(O)cc1)c1ccccc1 | 0.6 | 1.7 |  | 
O=C(Nc1ccc(O)cc1)c1ccc(O)cc1 | 0.7 | 1.9 |  | 
Oc1ccc(CCc2ccc(O)cc2)cc1 | 1 | 3.9 |  | 
Oc1ccc(/C=C/c2cc(O)cc(O)c2)cc1 [RESVERATROL] |  |  |  | 2.6
Oc1ccc(/C=C/c2ccc(O)cc2)cc1 [TRANS-4,4'-DIHYDROXYSTILBENE] | 1.6 | 5.1 |  | 
